# MIN6 prolif-1: inducers of MIN6 beta-cell proliferation, primary screen, ATP luminescence, uHTS; hit rate 0.29% among 330,000; MIN6 cells proliferation, ATPlite luminescence, 48 h; cells starved in 0.2% serum; 100% = growth in 10% serum; proliferation, % at 10 µM;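 active = compounds whose signal lies at least 3.5 SD above the mean of all wells on their plate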;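 also: 0% = DMSO-treated cells in low-serum medium and 100% = 10% serum control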
# UCH37 DUB inh: inhibitors of human UCH37 deubiquitinase, primary screen, biochemical, Ub-AMC cleavage, fluorescence | purified proteasome/UCH37 | AID 588478, 2011 | inhibition, % (test concentration not listed) | hit rate 0.33% among 330,000;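 active = mean inhibition over replicate wells above about 20%, limit read from the data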;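 also: 0% = compound-free wells with enzyme and 100% = wells lacking proteasome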
# Target sequence (Q9Y5K5 whole entry, looked up): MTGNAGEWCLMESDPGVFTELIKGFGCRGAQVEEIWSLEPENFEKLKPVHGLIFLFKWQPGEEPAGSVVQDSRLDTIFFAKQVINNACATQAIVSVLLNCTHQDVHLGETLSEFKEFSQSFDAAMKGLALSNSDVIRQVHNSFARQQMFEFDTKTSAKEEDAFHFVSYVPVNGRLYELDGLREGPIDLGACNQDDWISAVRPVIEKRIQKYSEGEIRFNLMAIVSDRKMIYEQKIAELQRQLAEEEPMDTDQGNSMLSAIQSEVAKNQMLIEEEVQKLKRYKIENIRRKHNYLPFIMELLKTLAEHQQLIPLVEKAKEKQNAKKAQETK
#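 system = Proteasome-associated human UCH37 deubiquitinase | amount = 0.15 nM proteasome as dispensed | medium = pH 7.4 Tris-HCl (50 mM) with ovalbumin, ATP-MgCl2, DTT | incubation = 30 min preincubation with enzyme, 25 min cleavage at room temperature | detection = AMC fluorescence 355/460 nm | read-out basis = percent inhibition | controls = no-proteasome and no-compound wells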
# CR mimetic SO: reduction of superoxide in aged yeast, primary screen, HTS. superoxide response (% of plate mean), % at 10 µM. hit rate 0.18% among 330,000. S. cerevisiae aged cells, superoxide DHE fluorescence; active compounds read low. AID 2690, 2010;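 active = superoxide response under a set limit, about three screen SD below normal, cut at about 65% in these data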;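 also: yeast aged for seven days with compound at 30 °C before DHE staining; 100% = average MFI of all compound-treated wells on the plate with controls excluded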
# PG9 binder: binders of HIV-1 gp120 antibody PG9, primary screen, biochemical, TR-FRET | inhibition, % at 6.7 µM | hit rate 0.43% among 360,000 | TR-FRET gp120-PG9 antibody binding; in the data active = inhibition above about 8.5%
# NR1D1 modulator: modulators of Rev-erb alpha DNA binding, primary screen, biochemical, FITC-DNA, fluorescence polarization, uHTS. Rev-erbα–FITC-DNA binding, 90 min. activity, % at 10 µM. Nuclear receptor subfamily 1 group D member 1 (Homo sapiens), P20393. hit rate 0.79% among 370,000;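 active = activity above about 14%, limit read from the data; passing the limit was not always enough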;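 also: 0% = DMSO wells with 35 nM protein and 100% = DMSO wells with 750 nM protein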
# Rce1 inh: yeast Rce1p protease inhibitors, primary screen, biochemical, fluorescence, cell-free homogeneous; CAAX prenyl protease 2 (Saccharomyces cerevisiae (strain ATCC 204508 / S288c)), Q03530; yeast membranes, quenched prenylated peptide cleavage fluorescence; calls only; hit rate 0.27% among 290,000; AID 2563, 2010;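 active = fall in fluorescence gain of 50% or more versus controls, with final raw signal at or below 3038400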;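 also: plate controls were neutral control wells for no effect and wells lacking membranes for full effect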
# MIN6 prolif-2: inducers of beta-cell proliferation in MIN6, confirmation, MIN6 cells, mouse; shares compounds with MIN6 prolif-1; ATPlite luminescence, 48 h; cells kept in 0.2% serum; scaled between 0.2% and 10% serum; proliferation increase, % at 50 µM; 920 tested, under 10 active; AID 463095, 2010;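 active = proliferation increase above 40% at any of the four tested concentrations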
# Numbers without * were called inactive; i = inactive; nt = not tested or not shown; + = active, no number. Sampled rows, rich in hits. Any-hit rate of the full collection: about 1.9%.
SMILES,MIN6 prolif-1,UCH37 DUB inh,CR mimetic SO,PG9 binder,NR1D1 modulator,Rce1 inh,MIN6 prolif-2
Cc1cc(C)c(C#N)c(SCc2ccc(C#N)cc2)n1,11.5*,2.5,153.3,-1.9,7.5,nt,-1.5
O=C(Nc1ccc2c(c1)OCO2)C1CC(c2ccccc2Cl)=NO1 (centres undefined),-1.8,6.5,122.3,-1.1,0.8,i,nt
Cc1ccccc1-c1nnc(SCC(=O)Nc2ccc3c(c2)OCCO3)n1N,-0.3,4.7,83.0,-1.5,-7.9,nt,nt
FC(F)(F)c1cccc(-c2ccc(C=NNc3nncc(-c4ccccc4)n3)o2)c1,nt,8.3,nt,nt,nt,nt,nt
COC(=O)c1ccc(OC(=O)c2ccccn2)cc1,6.5*,2.1,85.3,0.8,0.7,i,0.3
CCOC(=O)c1sc(NC(NC(=O)c2ccco2)(C(=O)OC)C(F)(F)F)nc1C (centres undefined),7.6*,2.4,99.2,0.3,-9.2,i,-2.0
C/C(C=NN1CCN(c2ccccn2)CC1)=C\c1ccccc1,nt,2.9,nt,nt,nt,nt,nt
Cc1ccc(-c2cn(-c3ccccc3)c(SCC(N)=O)n2)cc1C,7.6*,-0.4,105.3,0.1,-2.1,i,-6.3
CCc1ccc(-n2c(SCC(=O)c3ccc4c(c3)NC(=O)CO4)nc3ccccc3c2=O)cc1,-3.0,3.5,99.7,1.2,13.5,i,nt
O=P(O)(CCCP(=O)(O)CCc1ccccc1)CCc1ccccc1,8.8*,0.4,96.7,0.2,-1.4,i,-3.5
COc1nc(N/N=C/c2ccc(C)cc2)nc(N2CCCCC2)n1,7.4*,nt,106.3,-3.0,-1.2,i,-1.1
COc1ccc(-c2cc(C(F)(F)F)c(C#N)c(SCC(=O)Nc3ccccc3C#N)n2)cc1,-6.2,-24.8,113.5,nt,nt,i,nt
CCOC(=O)c1c(C)[nH]c(C)c1C(=O)COC(=O)/C=C/c1ccccc1[N+](=O)[O-],9.1*,2.6,84.3,-0.9,2.9,nt,-4.8
CC(=O)c1sc(NC(=O)COc2c(C)cc(Cl)cc2C)nc1C,-0.7,4.0,102.9,nt,nt,i,nt
Cc1sc2nc(-c3ccco3)oc(=O)c2c1C,-0.5,-20.6,109.8,3.6,3.4,i,nt
COc1ccccc1N(CC(=O)NC(C)C)S(=O)(=O)c1cccs1,8.3*,3.8,93.0,-3.1,-3.6,i,1.2
COc1cc(C(=O)OCC(=O)Nc2ccc(OC(F)F)cc2)cc(OC)c1OC,0.0,-1.1,92.9,-3.1,1.5,i,nt
Cn1c(=O)c2cn(-c3ccccc3)cc2n(C)c1=O,5.4*,-1.6,102.1,-0.3,1.9,i,1.0
COC(=O)c1cnc(N2CCOCC2)nc1C(F)(F)F,6.3*,6.2,105.2,-0.2,-6.2,i,-0.3
O=C(Cc1ccc(Cl)cc1)NN=Cc1cccs1,nt,1.2,nt,nt,nt,nt,nt
CCCOc1ccc(CCC(=O)NN=Cc2ccc([N+](=O)[O-])o2)cc1,nt,6.9,nt,nt,nt,nt,nt
COc1cccc2c1OCCC2=NNC(=O)COc1ccc(C)cc1,nt,0.1,nt,nt,nt,nt,nt
CC(=O)C(=NNc1ccc(Br)cc1)Sc1cccc2cccnc12,nt,6.8,nt,nt,nt,nt,nt
O=C(NCC(=O)N(Cc1ccccc1)C(C(=O)NC1CCCC1)c1ccco1)c1ccco1 (centres undefined),-0.6,1.0,95.6,1.3,-7.3,i,nt
Cc1ccc(N2CCOCC2)c2c1C(=O)c1ccccc1C2=O,-3.4,4.7,141.8,-9.4,8.3,i,nt
O=c1nc(NN=Cc2c[nH]c3ccccc23)cn[nH]1,nt,12.8,nt,nt,nt,nt,nt
O=C(NCC(=O)N(Cc1ccc(F)cc1)C(C(=O)NC1CCCC1)c1ccco1)c1ccco1 (centres undefined),7.1*,3.2,84.0,1.9,7.9,i,-2.3
CC(=O)OC/C=C(C)/C=C/C=C(C)/C=C/C1=C(C)CCCC1(C)C,nt,nt,nt,nt,-1.9,nt,nt
Cc1ccc2nc(NC(=O)c3ccc(N4C(=O)CCC4=O)cc3)sc2c1,-1.6,-0.9,117.3,-0.7,-0.6,i,nt

# High-throughput results (PubChem)
